Experimental data as given in the EternaBench riboswitch data.

Tested on: MS2 coat protein
Assay: apparent Kd, MS2 coat protein; higher = weaker binding; RNA-MaP array; FMN 200 µM where present
Procedure, shortened: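 Two titrations, one without ligand and one with constant ligand, were run with SNAP-549-labelled MS2 coat protein from 0.7 or 1.5 nM, doubling to 3 µM. The targets were designs transcribed by stalled E. coli RNA polymerase on Illumina sequencing-chip clusters, in 100 mM Tris-HCl pH 7.5, 80 mM KCl, 4 mM MgCl2, BSA, DTT, yeast tRNA and Tween-20. The apparent Kd is the median of filtered per-cluster binding-curve fits, with green signal normalised to red-channel RNA signal and control-cluster median Fmax.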

[1] = designed as: OFF switch for flavin mononucleotide, no ligand
[2] = ligand present: flavin mononucleotide, designed as: OFF switch for flavin mononucleotide
[3] = designed as: ON switch for flavin mononucleotide, no ligand
[4] = ligand present: flavin mononucleotide, designed as: ON switch for flavin mononucleotide

Row | Sequence | apparent Kd [1] | apparent Kd [2] | apparent Kd [3] | apparent Kd [4]
1 | ACAUGAGGAUCACCCAUGUUAUCCGGGACUUCAAUUGUAUCUAGAAGGCUGUCUGCUUGUUAGUCAGAGGAUAUAGAUUCAAAU | 12.4 nM | 11.1 nM |  | 
2 | GUACUACAUGAGGAUCACCCAUGUGAGGAUAUGCGAAUUUCAUCAAAAGAUGAAAUUUGCAGAAGGCACAGUAC | 31.2 nM | 29 nM |  | 
3 | GCACGGUAUGUAGGAUAUGCAUAGCAUUGCUAUGCAGAAGGACAUGAGGAUCACCCAUGUAUGUAUUCCAUACUAAUCCCGUGG | 5.38 nM | 5.72 nM |  | 
4 | GGAUGAGAAACUCAUCCAAUACGAACAUGAGGAUCACCCAUGUAGGAUAUGCUACUCAAAGAGUAGCAGAAGGACAUGUGUCUU | 27.4 nM | 159 nM |  | 
5 | UGUUCGUCAGGAUAUUCUACUUAUUACAUGAGGAUCACCCAUGUGUAUGUACAAGGGUGUGAAGAAGGGACUUUUU | 719 nM | 260 nM |  | 
6 | AAACAUGUCCGAGGAUAUCUGGAAACACUUUCAAGAGAAGGCGGACAUGAGGAUCACCCAUGUCUCUCCUCAUCAAAUCCAAGU | 6.53 nM | 30.2 nM |  | 
7 | AGCACGAAGAUUAUUAUGAAUAAACAUGAGGAUCACCCAUGUAAGGAUAUCGACUCGAAUAGAGUCGAGAAGGUACAUACGUGC | 11 nM | 51.8 nM |  | 
8 | AAUUGGAUCCAGAAGGCAUGGACGACCCGUCACAUUAACAUGAGGAUCACCCAUGUCAAAAGACAUGAGGAUAUGGAUCCUAAA |  |  | 752 nM | 31.8 nM
9 | UUGGUCGUCGUAGGAUAUGUAGGAUAUUCCUACAUGAGGAUCACCCAUGUUGACAUGGAAGAAGGACAGAAGGACGAUGUCCAU |  |  | 447 nM | 5.71 nM
10 | GUUGUGCGAGGAUAUACUUGGUGUGUCCUGUGCACGUAAUGACAUGAGGAUCACCCAUGUAGAAGGUGCCCAGG | 32.8 nM | 33.9 nM |  | 
11 | AACAGGACAGGAUAUACAUGAGGAUCACCCAUGUGAGAAUUAAGUAGAUUACCACAAAGUAGAAGGGUCCUGGA | 50.4 nM | 87.2 nM |  | 
12 | CCGAGGCAAAUAAAACAUGAGGAUCACCCAUGUGAGUCUCAUGAGGAUAUGCAGGUCAAAGACUUGCAGAAGGCAUGGCUUCGG |  |  | 1190 nM | 146 nM
13 | AAUAAACUCACAGGAUAUAGCAGCGGUCGCGUGAACUUACAGGCGACGAGGCUAGAAGGGUGACCACAUGAGGAUCACCCAUGU |  |  | 817 nM | 219 nM
14 | GUCAGAAGUGCAGGAUAUGCUGAGGCAUUCGCGGCAGAAGGGCACAUGAGGAUCACCCAUGUAGCCGGGUAUUGUACCUUAUCA | 6.36 nM | 9.16 nM |  | 
15 | UUACUUUUACAGAAGGUUUAAUAAUAUAUAAGAGAAGGAUAUGUAACAUGAGGAUCACCCAUGUUUCACCCAUAUGAGGAUCAU | 8.12 nM | 7.78 nM |  | 
16 | AGACUCUCUGGAGGAUAUCAUAGUCGUUGACUAUGAGAAGGUUAGCUAUCUUACAUGAGGAUCACCCAUGUGAUCUCUCUCGAG | 18.1 nM | 14.6 nM |  | 
17 | GAGCUCGAUGAGAAGGGUUACAUGAGGAUCACCCAUGUCGACCUUGGCGUAACAGGAUAUCACCGGGCUCAGUGCGUUGACCCA | 27.1 nM | 121 nM |  | 
18 | UAUUUACGAGGAUAUCGUUUUUUUCACAUGAGGAUCACCCAUGUUGUUUAUGUUGCGUUGCGAGAAGGCGUUUGUU | 31.1 nM | 23 nM |  | 
19 | ACAUUGCGAGGAUAUACAUGAGGAUCACCCAUGUGGUAGUGGAUACGGUAGGGCUAGUGUAGAAGGUGUCAUGG | 128 nM | 103 nM |  | 
20 | UGGUACAUGGGAGGAUAUGGGUUGAUAACAUGAGGAUCACCCAUGUUAAAUUUUGCCGAAAGGCACUAGAAGGCCCAUGUACCU |  |  | 1130 nM | 142 nM
